In ChEMBL document CHEMBL1143889, “N-Phenyl and N-phenylalkyl-maleimides acting against Candida spp.: time-to-kill, stability, interaction with maleamic acids” (2008):
Active and inactive are the calls of the source.

How the values were obtained:
Clavispora lusitaniae = assay: Antifungal activity against Candida lusitaniae C 131-2000 after 48 hrs by CLSI M27-A2 method; format: functional
Method in brief: (§1)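 Broth microdilution per CLSI M27-A2 in RPMI-1640, with twofold dilutions giving final 250–0.98 µg/mL. The inoculum was modified to 1–5 × 10⁴ CFU/mL instead of 1–5 × 10³, with ketoconazole and amphotericin B as positive controls. MIC was the lowest concentration giving total growth inhibition, read visually. Strains were grown on Sabouraud-chloramphenicol agar for 24 h at 37 °C.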

Candida tropicalis = assay: Antifungal activity against Candida tropicalis C 137-1997 after 48 hrs by CLSI M27-A2 method; format: functional; method in brief: as §1
Candida albicans [1] = assay: Antifungal activity against Candida albicans ATCC 10231 after 48 hrs by CLSI M27-A2 method; format: functional; details: ATCC 10231, 48 h; method in brief: as §1
Candida albicans [2] = assay: Antifungal activity against Candida albicans C 126-2000 after 48 hrs by CLSI M27-A2 method; format: functional; method in brief: as §1
Pichia kudriavzevii = assay: Antifungal activity against Candida krusei C 117-2000 after 48 hrs by CLSI M27-A2 method; format: functional; method in brief: as §1
Torulaspora delbrueckii = assay: Antifungal activity against Candida coliculosa C 122-2000 after 48 hrs by CLSI M27-A2 method; format: functional; method in brief: as §1
Kluyveromyces marxianus = assay: Antifungal activity against Candida kefyr C 123-2000 after 48 hrs by CLSI M27-A2 method; format: functional; method in brief: as §1
Candida albicans [3] = assay: Antifungal activity against Candida albicans C 130-2000 after 48 hrs by CLSI M27-A2 method; format: functional; method in brief: as §1
Candida albicans [4] = assay: Antifungal activity against Candida albicans C 127-2000 after 48 hrs by CLSI M27-A2 method; format: functional; method in brief: as §1
Candida albicans [5] = assay: Antifungal activity against Candida albicans C 125-2000 after 48 hrs by CLSI M27-A2 method; format: functional; method in brief: as §1
Candida albicans [6] = assay: Antifungal activity against Candida albicans C 128-2000 after 48 hrs by CLSI M27-A2 method; format: functional; method in brief: as §1
Candida albicans [7] = assay: Antifungal activity against Candida albicans C 129-2000 after 48 hrs by CLSI M27-A2 method; format: functional; method in brief: as §1
Candida parapsilosis = assay: Antifungal activity against Candida parapsilosis C 124-2000 after 48 hrs by CLSI M27-A2 method; format: functional; details: Lodderomyces parapsilosis; method in brief: as §1
Nakaseomyces glabratus = assay: Antifungal activity against Candida glabrata C 115-2000 after 48 hrs by CLSI M27-A2 method; format: functional; method in brief: as §1
Candida albicans [8] = assay: Antifungal activity against Candida albicans ATCC 10231 pre-incubated for 5 days analysed after 24 hrs by CLSI M27-A2 method; format: functional
Method in brief: (§2)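 Twofold maleimide dilutions (1000–0.98 µg/mL) in complete M27-A2 medium without inoculum were held at 37 °C, with one plate row filled on each of 7 consecutive days to give 0–7 days of pre-incubation. All wells were then inoculated with C. albicans ATCC 10231 at 1–5 × 10⁴ CFU/mL and incubated for 24 h at 37 °C. MIC was read per row, in duplicate.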

Candida albicans [9] = assay: Antifungal activity against Candida albicans ATCC 10231 pre-incubated for 3 days analysed after 24 hrs by CLSI M27-A2 method; format: functional; method in brief: as §2
Candida albicans [10] = assay: Antifungal activity against Candida albicans ATCC 10231 preincubated for 7 days analysed after 24 hrs by CLSI M27-A2 method; format: functional; method in brief: as §2
Candida albicans [11] = assay: Antifungal activity against Candida albicans ATCC 10231 within 90 mins by time-to-kill study; format: functional, organism-based
Method in brief: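 C. albicans ATCC 10231 (2–2.5 × 10⁴ CFU/mL) in 5 mL RPMI-1640 was exposed to 1× MFC of compound at 37 °C with agitation. 10 µL samples taken at 0, 30, 60, 90 and 120 min, and at 4, 8, 12 and 24 h, were plated on drug-free SDA and colonies counted after 24–48 h at 37 °C. Run in duplicate.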

Candida albicans [12] = assay: Antifungal activity against Candida albicans ATCC 10231 pre-incubated for 2 days analysed after 24 hrs by CLSI M27-A2 method; format: functional; method in brief: as §2
Candida albicans [13] = assay: Antifungal activity against Candida albicans ATCC 10231 after 24 hrs by CLSI M27-A2 method; format: functional; details: ATCC 10231, 24 h; method in brief: as §1
Candida albicans [14] = assay: Antifungal activity against Candida albicans ATCC 10231 pre-incubated for 4 days analysed after 24 hrs by CLSI M27-A2 method; format: functional; method in brief: as §2
Candida albicans [15] = assay: Antifungal activity against Candida albicans ATCC 10231 pre-incubated for 6 days analysed after 24 hrs by CLSI M27-A2 method; format: functional; method in brief: as §2
Candida albicans [16] = assay: Antifungal activity against Candida albicans ATCC 10231 pre-incubated for 1 day analysed after 24 hrs by CLSI M27-A2 method; format: functional; method in brief: as §2

O=C(O)/C=C\C(=O)NCCCc1ccccc1
> 250 µg/mL: MIC (Clavispora lusitaniae) | MIC (Candida tropicalis) | MIC (Candida albicans [1]) | MIC (Candida albicans [2]) | MIC (Pichia kudriavzevii) | MIC (Torulaspora delbrueckii) | MIC (Kluyveromyces marxianus) | MIC (Candida albicans [3]) | MIC (Candida albicans [4]) | MIC (Candida albicans [5]) | MIC (Candida albicans [6]) | MIC (Candida albicans [7]) | MIC (Candida parapsilosis) | MIC (Nakaseomyces glabratus)

O=C1C=CC(=O)N1Cc1ccccc1
32.2 µg/mL: MFC (Candida tropicalis)
7.8 µg/mL: MFC (Candida albicans [1]) | MIC (Candida albicans [9]) | MIC (Candida albicans [12])
1.95 µg/mL: MIC (Clavispora lusitaniae) | MIC (Torulaspora delbrueckii) | MFC (Candida albicans [3]) | MIC (Candida albicans [4]) | MFC (Candida albicans [5]) | MIC (Candida albicans [6]) | MIC (Candida albicans [7]) | MIC (Candida parapsilosis) | MFC (Nakaseomyces glabratus) | MIC (Nakaseomyces glabratus)
500 µg/mL: MIC (Candida albicans [10])
3.9 µg/mL: MFC (Clavispora lusitaniae) | MIC (Candida albicans [1]) | MFC (Candida albicans [2]) | MFC (Pichia kudriavzevii) | MIC (Pichia kudriavzevii) | MFC (Kluyveromyces marxianus) | MIC (Kluyveromyces marxianus) | MIC (Candida albicans [13]) | MFC (Candida albicans [4]) | MIC (Candida albicans [16]) | MFC (Candida albicans [6]) | MFC (Candida albicans [7]) | MFC (Candida parapsilosis)
0.97 µg/mL: MIC (Candida albicans [2]) | MIC (Candida albicans [3]) | MIC (Candida albicans [5])
125 µg/mL: MIC (Candida albicans [8])
7.81 µg/mL: MFC (Torulaspora delbrueckii)
active: Activity (Candida albicans [11])
250 µg/mL: MIC (Candida albicans [15])
15.8 µg/mL: MIC (Candida tropicalis) | MIC (Candida albicans [14])

O=C1C=CC(=O)N1CCCc1ccccc1
1.95 µg/mL: MIC (Clavispora lusitaniae) | MFC (Candida albicans [2]) | MFC (Candida albicans [3]) | MIC (Candida albicans [4]) | MFC (Candida albicans [5]) | MIC (Candida albicans [7]) | MIC (Nakaseomyces glabratus)
15.8 µg/mL: MIC (Candida tropicalis) | MIC (Candida albicans [9]) | MIC (Kluyveromyces marxianus) | MIC (Candida albicans [14])
active: Activity (Candida albicans [11])
32.2 µg/mL: MFC (Candida tropicalis) | MFC (Torulaspora delbrueckii)
125 µg/mL: MIC (Candida albicans [15])
7.8 µg/mL: MFC (Clavispora lusitaniae) | MFC (Candida albicans [1]) | MFC (Pichia kudriavzevii)
62.5 µg/mL: MIC (Candida albicans [8])
7.81 µg/mL: MFC (Kluyveromyces marxianus) | MFC (Candida albicans [6])
3.9 µg/mL: MIC (Candida albicans [1]) | MIC (Pichia kudriavzevii) | MIC (Torulaspora delbrueckii) | MIC (Candida albicans [12]) | MIC (Candida albicans [13]) | MFC (Candida albicans [4]) | MIC (Candida albicans [16]) | MIC (Candida albicans [6]) | MFC (Candida albicans [7]) | MFC (Candida parapsilosis) | MIC (Candida parapsilosis) | MFC (Nakaseomyces glabratus)
0.97 µg/mL: MIC (Candida albicans [2]) | MIC (Candida albicans [3]) | MIC (Candida albicans [5])
1000 µg/mL: MIC (Candida albicans [10])
